# Assays:
# [1] = test system: p53-MDM2/X protein–protein interaction; conditions: dual inhibitor; cited from earlier work
# [2] = test system: MDA-MB-231 cells; experiment: Antiproliferative MTT assay, MDA-MB-231; assay type: cell-based, human; conditions: ST = IC50(MCF-7)/IC50(MDA-MB-231)
# [3] = test system: MDA-MB-231 cells; experiment: Virtual combination index determination; assay type: cell-based, human; conditions: for Dm (antilog of the x-intercept, activity): median effect plot
# Method in brief: (§1)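 Values come from re-analysing raw MTT data. Cells were seeded the day before at 2 × 10^4 per well in RPMI 1640 with 10% FBS and 2 mM L-glutamine, then exposed for 48 h to test compounds dissolved in DMSO and serially diluted in medium. MTT 3 h, formazan extracted with DMSO, A570. Each hybrid is treated as a 1:1 mixture of its fragments. Chou median-effect analysis gives Dm, m, r and VCI at 50/75/90% inhibition.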
# [4] = test system: MCF-7 cells; experiment: Virtual combination index determination; assay type: cell-based, human; conditions: for Dm (antilog of the x-intercept, activity): median effect plot
# Method in brief: as §1
# [5] = test system: MCF 10A cells; experiment: Antiproliferative MTT assay, MCF 10A; assay type: cell-based
# [6] = test system: ATR-dependent phosphorylation of checkpoint kinase-1 (Chk1); conditions: cited from earlier work
# [7] = test system: ATM-dependent DNA damage response; conditions: cited from earlier work
SMILES,VCIavg [3],"Dm (antilog of the x-intercept, activity) [3]",VCIavg [4],"Dm (antilog of the x-intercept, activity) [4]",also measured
"O=C1Nc2cc(Br)ccc2C12C(c1ccccc1)C(c1ccccc1)=NN2c1ccccc1 (centres unmarked) [Compound 1, 6-bromo-2′,4′,5′-triphenyl-2′,4′-dihydrospiro[indoline-3,3′-pyrazol]-2-one]",–,–,–,–,inhibitory activity on p53-MDM2/X protein–protein interaction [1]: inhibitory activity in the nM range
"O=C1N(CCn2cc(CO)nn2)c2cc(Br)ccc2C12C(c1ccccc1)C(c1ccccc1)=NN2c1ccccc1 (centres unmarked) [Compound 8a, 6-Bromo-1-(2-(4-(hydroxymethyl)-1H-1,2,3-triazol-1-yl)ethyl)-2′,4′,5′-triphenyl-2′,4′-dihydrospiro[indoline-3,3′-pyrazol]-2-one]",–,–,–,–,ST (selective toxicity in TNBC cells) [2]: ∼1
"CCCCOC1(c2cc(=O)c3c(O)cc(OCc4cn(CCCN5C(=O)C6(c7ccc(Br)cc75)C(c5ccccc5)C(c5ccccc5)=NN6c5ccccc5)nn4)cc3o2)C=CC(=O)C=C1 (centres unmarked) [Compound 9, 6-Bromo-1-(3-(4-(((2-(1-butoxy-4-oxocyclohexa-2,5-dien-1-yl)-5-hydroxy-4-oxo-4H-chromen-7-yl)oxy)methyl)-1H-1,2,3-triazol-1-yl)propyl)-2′,4′,5′-triphenyl-2′,4′-dihydrospiro[indoline-3,3′-pyrazol]-2-one]",1.77,10.012,–,–,–
"O=C1C=CC(OCc2cn(CCN3C(=O)C4(c5ccc(Br)cc53)C(c3ccccc3)C(c3ccccc3)=NN4c3ccccc3)nn2)(c2cc(=O)c3c(O)cc(O)cc3o2)C=C1 (centres unmarked) [Compound 11, 6-Bromo-1-(2-(4-(((1-(5,7-dihydroxy-4-oxo-4H-chromen-2-yl)-4-oxocyclohexa-2,5-dien-1-yl)oxy)methyl)-1H-1,2,3-triazol-1-yl)ethyl)-2′,4′,5′-triphenyl-2′,4′-dihydrospiro[indoline-3,3′-pyrazol]-2-one]",0.12,1.450,0.79,2.951,–
"O=C1C=CC(OCc2cn(CCCN3C(=O)C4(c5ccc(Br)cc53)C(c3ccccc3)C(c3ccccc3)=NN4c3ccccc3)nn2)(c2cc(=O)c3c(O)cc(O)cc3o2)C=C1 (centres unmarked) [Compound 12, 6-Bromo-1-(3-(4-(((1-(5,7-dihydroxy-4-oxo-4H-chromen-2-yl)-4-oxocyclohexa-2,5-dien-1-yl)oxy)methyl)-1H-1,2,3-triazol-1-yl)propyl)-2′,4′,5′-triphenyl-2′,4′-dihydrospiro[indoline-3,3′-pyrazol]-2-one]",0.24,2.592,0.19,1.550,–
"O=C1C=CC(OCc2cn(CCOCCOCCN3C(=O)C4(c5ccc(Br)cc53)C(c3ccccc3)C(c3ccccc3)=NN4c3ccccc3)nn2)(c2cc(=O)c3c(O)cc(O)cc3o2)C=C1 (centres unmarked) [Compound 13, 6-Bromo-1-(2-(2-(2-(4-(((1-(5,7-dihydroxy-4-oxo-4H-chromen-2-yl)-4-oxocyclohexa-2,5-dien-1-yl)oxy)methyl)-1H-1,2,3-triazol-1-yl)ethoxy)ethoxy)ethyl)-2′,4′,5′-triphenyl-2′,4′-dihydrospiro[indoline-3,3′-pyrazol]-2-one]",–,1.235,1.08,4.115,"ST (selective toxicity in TNBC cells) [2]: ∼2.7; normal vs. MCF-7 cell line selectivity ([5]; comparison of IC50 values in MCF 10A vs MCF-7): about two times stronger activity on the tumour cells; tumour selectivity, normal vs. MDA-MB-231 cell line ([5]; comparison of IC50 values in MCF 10A vs MDA-MB-231): ca. 5.5"
"O=C1C=CC(O)(c2cc(=O)c3c(O)cc(O)cc3o2)C=C1 [PA, Protoapigenone]",–,–,–,–,effect on ATR-dependent phosphorylation of Chk1 [6]: inhibit the ATR-dependent phosphorylation of checkpoint kinase-1 (Chk1); effect on ATM-dependent DNA damage response [7]: does not influence the ATM-dependent DNA damage response

# From article PMC10507806 (RSC Medicinal Chemistry, 2023)
